IDH1 mut inh: inhibitors of human IDH1 R132H | O75874 | inhibition, % at 10 µM | actives 0.18% (n = 70,000) | IDH1 R132H reductase, diaphorase/resazurin fluorescence, 60 min; in the data active = inhibition above about 34%; inconclusive = no clear call, values can overlap the other calls; inactive = below about 11%
Target sequence (O75874 whole entry R132H): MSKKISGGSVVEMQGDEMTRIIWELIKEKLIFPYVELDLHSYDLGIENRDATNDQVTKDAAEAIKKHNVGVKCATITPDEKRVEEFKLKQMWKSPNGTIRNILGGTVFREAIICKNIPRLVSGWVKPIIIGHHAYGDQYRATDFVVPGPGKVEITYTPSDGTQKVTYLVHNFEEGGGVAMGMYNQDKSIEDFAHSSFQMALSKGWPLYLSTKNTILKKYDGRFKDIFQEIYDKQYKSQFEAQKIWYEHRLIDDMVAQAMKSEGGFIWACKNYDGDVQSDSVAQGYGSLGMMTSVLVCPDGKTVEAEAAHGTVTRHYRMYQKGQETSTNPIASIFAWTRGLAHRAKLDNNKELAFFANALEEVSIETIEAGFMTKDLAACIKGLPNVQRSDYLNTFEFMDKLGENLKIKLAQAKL
T cruzi growth-1: inhibitors of T. cruzi proliferation; T. cruzi beta-gal in NIH3T3, GalScreen luminescence, 90 h; inhibition, % at 8.34 µM; actives 5.9% (n = 77,000); AID 624255;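 active = mean inhibition above about 93%, with at least 55% of replicates each passing it, limit read from the data, passing the limit was not always enough; inconclusive = only one of those two conditions holds; inactive = neither condition holds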
GASC1 inh: KDM4C (human) demethylase inhibition | actives 0.15% (n = 96,000) | Q9H3R0 | GST-KDM4C 2-372, H3K9me3 peptide, LANCE TR-FRET | inhibition, % at 12.5 µM;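 active = mean replicate inhibition above about 25%, with at least 55% of replicates also reaching it, limit read from the data, passing the limit was not always enough; inconclusive = only one of those two conditions met; inactive = neither condition met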
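Material: GST-tagged GASC-1 (JMJD2C) catalytic fragment, aa 2-372 / Quantity: enzyme final amount 10 nM / Medium: HEPES buffer, pH 7.5, plus ascorbate / Doses: one test concentration per compound / Incubation: 30 min reaction, 60 min detection, RT / Measured by: LANCE TR-FRET / Read-out: inhibition from TR-FRET ratio decrease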
T cruzi growth-2: inhibitors of T. cruzi proliferation; AID 651739; shares compounds with T cruzi growth-1; actives 72% (n = 5,600); T. cruzi beta-gal in NIH3T3, GalScreen luminescence, 90 h; inhibition, % at 8.35 µM;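 active = mean replicate inhibition above about 95% and at least 55% of replicates individually reaching it, limit read from the data; inconclusive = only one of the two criteria is met; inactive = neither criterion is met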
T cruzi growth-3: Trypanosoma cruzi proliferation inhibition. T. cruzi beta-gal in NIH3T3, GalScreen luminescence, 90 h. AID 651740. actives 21% (n = 5,600). inhibition, % at 2.09 µM. shares compounds with T cruzi growth-1;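 active = mean inhibition above about 95%, with at least 55% of replicates also reaching it, limit read from the data; inconclusive = meets just one of the two conditions; inactive = meets neither condition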
NIH3T3 tox: NIH/3T3 (mouse) viability loss; AID 651742; cytotoxicity (signal decrease), % at 8.35 µM; actives 14% (n = 5,600); NIH/3T3 viability, CellTiter-Glo ATP luminescence, 90 h; shares compounds with T cruzi growth-1;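 active = mean signal decrease across replicates above about 35% based on untreated-well scatter, with enough replicates individually passing, limit read from the data; inconclusive = no rule stated though some were filed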
NIH3T3 tox 2: NIH/3T3 (mouse) viability loss; shares compounds with T cruzi growth-1; NIH/3T3 viability, CellTiter-Glo ATP luminescence, 90 h; inhibition, % at 24.9 µM; actives 56% (n = 5,600); AID 651744;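 active = mean loss of cell viability signal at or above a set limit, and enough replicates individually reaching it; inconclusive = meets only the mean limit or only the replicate share; inactive = meets neither condition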
Numbers stand for hits. The entries come from a sample that favours hits as a whole.

`CCOC(=O)c1ccc(COC(=O)c2ccc3ccccc3c2O)o1` gave IDH1 mut inh inactive.
O=C(Cc1ccccc1)N1CC[C@@H]2[C@@H](CO)Nc3ccc(-c4ccccc4F)cc3[C@@H]21 was read as T cruzi growth-1 inactive and GASC1 inh inactive.
Screening C[C@H](CO)N1C[C@H](C)[C@H](CN(C)Cc2ccc(C(F)(F)F)cc2)Oc2c(NC(=O)c3nc4ccccc4s3)cccc2C1=O returned IDH1 mut inh inactive, T cruzi growth-1 97, GASC1 inh inactive, T cruzi growth-2 100, T cruzi growth-3 98, NIH3T3 tox inactive and NIH3T3 tox 2 93.
Screening CC1C2CC(CC1(C)C)N(C(=O)c1ccc(N3C(=O)c4ccccc4C3=O)cc1)C2 (stereo unspecified) returned IDH1 mut inh inactive.
For C[C@H]1CN([C@@H](C)CO)C(=O)CCCn2nncc2CO[C@@H]1CN(C)Cc1ccc(C(=O)Nc2ccccc2N)cc1 the results were T cruzi growth-1 103, GASC1 inh inactive, T cruzi growth-2 111, T cruzi growth-3 inactive, NIH3T3 tox inactive and NIH3T3 tox 2 inactive.
O=C(c1ccc(F)cc1)N1CCCCN2[C@H](C1)[C@H](c1ccc(-c3ccccc3)cc1)[C@@H]2CO was read as T cruzi growth-1 inactive and GASC1 inh inactive.
`CC(C)(C)[S@](=O)N1Cc2cc(C(=O)NCCc3ccncc3)nc(-c3cccc(-c4ccc(C#N)cc4)c3)c2[C@@H]1CCO` gave IDH1 mut inh inactive, T cruzi growth-1 97.0, GASC1 inh inactive, T cruzi growth-2 112.3, T cruzi growth-3 inactive, NIH3T3 tox 46.1 and NIH3T3 tox 2 38.5.
For CCCN(C)C[C@@H]1OCCCC[C@H](C)Oc2ccc(NS(C)(=O)=O)cc2C(=O)N([C@@H](C)CO)C[C@H]1C the results were T cruzi growth-1 inconclusive, GASC1 inh inactive, T cruzi growth-2 inactive, T cruzi growth-3 inactive, NIH3T3 tox inactive and NIH3T3 tox 2 inactive.
For C[C@@H]1CN([C@H](C)CO)C(=O)c2cc(C#Cc3ccccc3F)cnc2O[C@@H]1CN(C)C the results were IDH1 mut inh inactive, T cruzi growth-1 98, GASC1 inh inactive, T cruzi growth-2 inactive, T cruzi growth-3 inactive, NIH3T3 tox inactive and NIH3T3 tox 2 inconclusive.
Screening COc1ccc(CN(C)C[C@H]2Oc3ccc(NS(=O)(=O)c4ccc(Cl)cc4)cc3CC(=O)N([C@H](C)CO)C[C@H]2C)cc1 returned IDH1 mut inh inactive, T cruzi growth-1 inactive and GASC1 inh inactive.
`C[C@H](CO)N1C[C@H](C)[C@@H](CN(C)Cc2ccccn2)Oc2cc(-c3ccccc3)ccc2S1(=O)=O` gave T cruzi growth-1 inactive and GASC1 inh inactive.
C[C@@H]1CCCCO[C@@H](CN(C)CC2CCCCC2)[C@@H](C)CN([C@H](C)CO)C(=O)c2cc(NC(=O)Nc3cccc4ccccc34)ccc2O1 was read as T cruzi growth-1 inconclusive, GASC1 inh inactive, T cruzi growth-2 105.3, T cruzi growth-3 105.0, NIH3T3 tox inactive and NIH3T3 tox 2 36.3.
Cn1c(Cc2cccc3ccccc23)nnc1SCc1ccccc1C#N was read as IDH1 mut inh inactive.
`C[C@@H]1CCCCO[C@@H](CN(C)Cc2ccccc2)[C@@H](C)CN([C@H](C)CO)C(=O)c2cc(NC(=O)Nc3cccc4ccccc34)ccc2O1` gave IDH1 mut inh inactive and GASC1 inh inactive.
Screening C[C@H]1CN([C@@H](C)CO)C(=O)c2cccc(NC(=O)CCCCCC(=O)Nc3ccccc3N)c2O[C@H]1CN(C)S(=O)(=O)c1ccccc1 returned IDH1 mut inh inactive and GASC1 inh inactive.
For COc1ccc(CN(C)C[C@H]2OCCCC[C@@H](C)Oc3ccc(NC(=O)Nc4cccc5ccccc45)cc3C(=O)N([C@@H](C)CO)C[C@@H]2C)cc1 the results were T cruzi growth-1 inconclusive, GASC1 inh inactive, T cruzi growth-2 96.8, T cruzi growth-3 101.2, NIH3T3 tox 41.1 and NIH3T3 tox 2 103.0.
`O=C(c1cccc(F)c1)N1CCCCN2[C@@H](CO)[C@@H](c3ccc(/C=C/c4ccccc4)cc3)[C@@H]2C1` gave T cruzi growth-1 109.1, GASC1 inh inactive, T cruzi growth-2 101.4, T cruzi growth-3 inactive, NIH3T3 tox 65.9 and NIH3T3 tox 2 104.9.
Screening COCC(=O)N1CC[C@@H]2[C@H]1c1cc(-c3cccc(F)c3)ccc1N(C)[C@@H]2CO returned T cruzi growth-1 103, GASC1 inh inactive, T cruzi growth-2 103, T cruzi growth-3 inactive, NIH3T3 tox inactive and NIH3T3 tox 2 inactive.
CO[C@@H]1CN(C)C(=O)c2cc(NS(=O)(=O)c3cccc(F)c3)ccc2OC[C@@H](C)N(Cc2cc(F)ccc2F)C[C@@H]1C was read as IDH1 mut inh inactive, T cruzi growth-1 100, GASC1 inh inactive, T cruzi growth-2 115, T cruzi growth-3 inactive, NIH3T3 tox inactive and NIH3T3 tox 2 93.
`C[C@@H]1CCCCO[C@@H](CN(C)S(=O)(=O)c2ccc(F)cc2)[C@@H](C)CN([C@@H](C)CO)C(=O)c2cc(NC(=O)Nc3cccc4ccccc34)ccc2O1` gave IDH1 mut inh inactive, T cruzi growth-1 inactive and GASC1 inh inactive.
Screening Cc1c(Br)ccc(NC(=O)Cn2cnc3sc4c(c3c2=O)CCCC4)c1C returned IDH1 mut inh inactive.
`C[C@@H]1CN([C@@H](C)CO)C(=O)c2cc(NC(=O)Nc3ccc(F)cc3)ccc2O[C@@H](C)CCCCO[C@@H]1CN(C)S(=O)(=O)c1ccc(F)cc1` gave IDH1 mut inh inactive, T cruzi growth-1 inactive and GASC1 inh inactive.
`CCc1ccc(CCC(=O)Nc2cc(C(F)(F)F)ccc2Cl)o1` gave IDH1 mut inh inactive.
Screening Cc1cccc(OCCn2c(C(C)O)nc3ccccc32)c1 (stereo unspecified) returned IDH1 mut inh inactive.
`C[C@@H]1CN([C@@H](C)CO)C(=O)c2cc(NC(=O)Nc3ccc4c(c3)OCO4)ccc2O[C@@H](C)CCCCO[C@H]1CN(C)C(=O)Cc1ccccc1` gave T cruzi growth-1 inactive and GASC1 inh inactive.
`CNC[C@H]1Oc2cc(C#Cc3ccccc3)ccc2S(=O)(=O)N([C@H](C)CO)C[C@@H]1C` gave IDH1 mut inh inactive and GASC1 inh inactive.
`Cc1ccc(C(=O)Nc2ccc(OCC(=O)O)cc2)cc1` gave IDH1 mut inh inactive.
Screening CCC1(C)Cc2c(sc3nc(SC)nc(SCC(=O)Nc4cccc(Cl)c4)c23)CO1 (stereo unspecified) returned IDH1 mut inh inactive.
Screening O=C(CSc1nnc(-c2cccc([N+](=O)[O-])c2)o1)c1ccc2c(c1)OCCO2 returned IDH1 mut inh inactive.
